Shown is part of a subset that was picked to be rich in hits.
Jurkat NFkB inh = lowers PMA/ionomycin-induced NF-kB signal in Jurkat cells; PMA/ionomycin-induced NF-kB luciferase reporter, luminescence; AID 435003; inhibition, % at 4 µM; 0.53% of 330,000 active; in the data active = inhibition above about 50%
XBP1 UPR activ = adaptive UPR (XBP1) activation; activation, % at 20 µM; CHO-XBP1 luciferase reporter, IRE1-XBP1 UPR activation, luminescence; percent of tunicamycin response, DMSO as zero; AID 463104; 0.33% of 330,000 active;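 active = versus positive control, 20 µM dose yields 30% or more activation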
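Material: IRE1-XBP1 luciferase reporter CHO line / Quantity: one thousand reporter cells per well / Buffer or medium: F12 with 10% serum / Compound: 20 µM single concentration, DMSO 1% / Times: 6 h treatment, 37 °C / Detection: Steady-Glo luciferase glow luminescence, 10 min after reagent addition / Benchmarks: tunicamycin high, DMSO low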
CHOP UPR activ = apoptotic UPR (CHOP) activation; AID 449763; 0.34% of 330,000 active; activation, % at 10 µM; CHO-CHOP luciferase reporter, luminescence; percent of tunicamycin response over DMSO baseline;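 active = at 10 µM dose, activation of 40% or more, normalized to positive control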
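Material: CHO-CHOP cells, stable luciferase reporter of PERK-eIF2a-CHOP signalling; quantity: 500 reporter cells seeded per well; buffer or medium: F12 medium containing 10% fetal bovine serum; compound: one dose, 10 µM in 0.5% DMSO; incubation: 6 h compound treatment, 37 °C; measured by: Steady-Glo luciferase luminescence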
697 NFkB inh = lowers PMA/ionomycin-induced NF-kB signal in 697 B cells; 697 B-cell NF-kB luciferase reporter, 16 h; inhibition, % at 4 µM; 0.33% of 330,000 active; AID 435022; in the data active = inhibition above about 35%
CHOP inhibitor = blocks CHOP induction under ER stress | CHO-K1 CHOP-promoter luciferase, tunicamycin-induced, 15-18 h | inhibition, % at 10 µM | 3.8% of 220,000 active;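 active = compounds that reduced the stress-induced luciferase reporter signal by more than about 70% of percent inhibition, limit read from the data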
Large screens that a line does not name were inactive.

CC(C)[C@@H]1CC[C@@H](C)c2c(-c3ccccc3)n[nH]c21	CHOP inhibitor 92
CC(CN1CCN(Cc2ccccc2)CC1)OC(=O)c1ccco1 (centres undefined)	none
CC(C)(C)NC(=O)CN(C(=O)Cn1nnc(-c2ccc(Cl)cc2)n1)C1CCN(Cc2ccccc2)CC1	CHOP inhibitor 72
Cc1ccc(-c2nnc3n2N=C(c2ccc(Br)cc2)CS3)cc1	CHOP inhibitor 89.4
O=[N+]([O-])c1cc(C(F)(F)F)ccc1NCCNC(=S)Nc1ccc(Cl)cc1	CHOP inhibitor 86.1
COc1ccc(NC2=NC(=S)N(c3ccccc3C)C23CCCCC3)cc1	none
COc1ccc(C(=O)NCCc2nnc(SCC(=O)Nc3ccccc3)n2C)cc1	none
CCCNS(=O)(=O)c1ccc(Oc2ncc(C(F)(F)F)cc2Cl)cc1	CHOP inhibitor 74
COc1ccccc1C(=O)NCCC(=O)NCC1CCCCC1	none (no result: CHOP inhibitor)
CC1CCCC(NC(=O)Cn2c(Cl)nc3c2c(=O)n(C)c(=O)n3C)C1C (centres undefined)	none (no result: CHOP inhibitor)
Cc1ccccc1NC(=O)c1cccc(NC(=O)c2ccco2)c1	none (no result: CHOP inhibitor)
O=C(c1cccc(Br)c1)N1CCN(S(=O)(=O)N2CCCCCC2)CC1	none (no result: CHOP inhibitor)
C=CCn1c(COc2cccc(C)c2C)nnc1SCC(=O)N1CCN(c2ccccc2)CC1	CHOP inhibitor 71
NC(=O)NC(Cc1ccccc1)c1ccccc1 (centres undefined)	none
CCOc1nc(CC(C)C)c2c(c1C#N)CC(C)(C)OC2	CHOP inhibitor 74
Cc1cc(C(=O)Nc2c(C)nn(Cc3ccc(F)cc3)c2C)on1	CHOP inhibitor 81.2
COc1ccc(-n2cnc3scc(-c4ccc(OC)c(OC)c4)c3c2=O)cc1	CHOP inhibitor 76
COc1ccc(C(C(=O)NC2CCCCC2)N(Cc2ccco2)C(=O)c2ccccn2)c(OC)c1 (centres undefined)	none (no result: CHOP inhibitor)
Cc1cccc(NC(=O)Nc2c(C)n(C)n(-c3ccccc3)c2=O)c1C	none (no result: CHOP inhibitor)
Cc1cccc(NC(=O)CNC(=O)CN2C(=O)NC3(CCCc4ccccc43)C2=O)c1C (centres undefined)	none (no result: CHOP inhibitor)
COc1ccc(-c2onc3ccc(Cl)cc23)cc1	CHOP inhibitor 79
O=C(NC1CCCCC1)N1CCSC1=Nc1ccccc1	CHOP inhibitor 89
CCC(C)C(NC(=O)C1CCC(C)CC1)C(=O)Nc1cc(OC)ccc1OC (centres undefined)	CHOP inhibitor 82
C[C@@H]1CN([C@H](C)CO)C(=O)c2cc(NC(=O)c3ccncc3)ccc2O[C@@H]1CN(C)C(=O)Nc1ccccc1	none (no result: CHOP inhibitor)
O=C1c2ccccc2NC(c2ccc(Cl)cc2Cl)N1Cc1ccccc1 (centres undefined)	CHOP inhibitor 87
CC1=C(OC(=O)c2ccccc2)C(C)(C)C(c2ccccc2)OC1=O (centres undefined)	CHOP inhibitor 81
Cc1ccc(C(C)C)c(OCC(=O)OCC(=O)NC2CC2)c1	none (no result: CHOP inhibitor)
CCOc1ccc2[nH]c3c(N4CCN(C(=O)c5ccco5)CC4)ncnc3c2c1	none
CC(Oc1ccc(Cl)cc1Cl)C(=O)Nc1ccc2oc(-c3ccncc3)nc2c1 (centres undefined)	CHOP inhibitor 73.8
Cc1ccc(N2C(=O)c3cccc4c(N5CCN(C)CC5)ccc(c34)C2=O)c2cccnc12	none
NC1=NS(=O)(=O)NC1c1cccc(F)c1 (centres undefined)	none
Cc1ccc(/C=C(/NC(=O)c2ccccc2)C(=O)NC(Cc2c[nH]c3ccccc23)C(=O)O)cc1 (centres undefined)	none (no result: CHOP inhibitor)
O=C(c1ccc2n[nH]nc2c1)N1CCN(c2ccc(C(F)(F)F)cn2)CC1	none (no result: CHOP inhibitor)
COc1ccc(CN(C(=O)c2snc(C(N)=O)c2N)C(C(=O)NC2CCCC2)c2cc(OC)ccc2OC)cc1 (centres undefined)	none (no result: CHOP inhibitor)
COc1ccc(Cl)cc1NC(=O)CN(C)CC(=O)N1CC(=O)Nc2ccccc21	none (no result: CHOP inhibitor)
O=C(NCc1cccnc1)c1ccc(COc2ccc(Cl)cc2)cc1	CHOP inhibitor 71.0
COc1cc(/C=C/c2ccc3cccc(O)c3n2)cc(Br)c1OC	XBP1 UPR activ 120 (no result: CHOP inhibitor)
CCCNC(=O)C(Cc1ccc(C(F)(F)F)cc1)NC(=O)c1ccc(C#N)cc1 (centres undefined)	none (no result: CHOP inhibitor)
CN1CCN(c2nc(-c3ccc(Cl)cc3)cc(=O)[nH]2)CC1	none (no result: CHOP inhibitor)
NC1(C#Cc2ccc3c(=O)c4ccccc4sc3c2)CCCCC1	none (no result: CHOP inhibitor)
